Data: ChEMBL document CHEMBL4028907, “Semisynthesis and Biological Evaluation of Xanthone Amphiphilics as Selective, Highly Potent Antifungal Agents to Combat Fungal Resistance” (J Med Chem, 2017)
≈ marks a conversion by molar mass, not a printed value. Calls of active or inactive are those of the source. The rule behind the calls is not given here.

How the values were obtained:
Candida albicans [1] = assay: Antifungal activity against Candida albicans ATCC 10231 after 24 hrs by two fold serial dilution method; assay type: functional; settings: ATCC 10231, 24 h
Procedure, shortened: (§1)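 Candida grown on Sabouraud dextrose agar at 35 °C for 24 h, adjusted to ~5×10^3 CFU/mL. Two-fold dilutions from 100 to 0.78 μg/mL in Sabouraud dextrose broth, incubated at 35 °C for 24 h. MIC is the lowest concentration inhibiting growth by eye and by OD600. CLSI-based with minor modifications.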

Candida albicans [2] = assay: Antifungal activity against drug resistant Candida albicans DF2672R after 24 hrs by two fold serial dilution method; assay type: functional; procedure, shortened: as §1
[3] = Selectivity index, ratio of HC50 for New Zealand white rabbit RBC to MIC for Candida albicans ATCC 10231
Staphylococcus aureus [4] = assay: Antibacterial activity against Staphylococcus aureus DM4001R by two fold serial dilution method; assay type: functional
Procedure, shortened: (§2)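 Broth microdilution (CLSI, minor modifications) in Sabouraud dextrose, Mueller−Hinton or RPMI 1640 broth; two-fold serial dilutions of compound from stock to final 100 to 0.78 μg/mL. MIC taken as lowest concentration giving no visible growth.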

Bacillus cereus = assay: Antibacterial activity against Bacillus cereus ATCC11778 by two fold serial dilution method; assay type: functional; procedure, shortened: as §2
Klebsiella pneumoniae = assay: Antibacterial activity against Klebsiella pneumoniae DM4299 by two fold serial dilution method; assay type: functional; procedure, shortened: as §2
Pseudomonas aeruginosa = assay: Antibacterial activity against Pseudomonas aeruginosa DM23155 by two fold serial dilution method; assay type: functional; procedure, shortened: as §2
Candida albicans [5] = assay: Antifungal activity against Candida albicans DF1976R after 24 hrs by two fold serial dilution method; assay type: functional; procedure, shortened: as §1
Candida albicans [6] = assay: Antifungal activity against Candida albicans ATCC90028 after 24 hrs by two fold serial dilution method; assay type: functional; settings: ATCC90028, 24 h; procedure, shortened: as §1
Candida albicans [7] = assay: Antifungal activity against Candida albicans ATCC24433 after 24 hrs by two fold serial dilution method; assay type: functional; settings: ATCC24433, 24 h; procedure, shortened: as §1
Candida albicans [8] = assay: Antifungal activity against Candida albicans ATCC11651 after 24 hrs by two fold serial dilution method; assay type: functional; settings: ATCC11651, 24 h; procedure, shortened: as §1
Fusarium solani [9] = assay: Antifungal activity against Fusarium solani 52628 after 48 hrs by two fold serial dilution method; assay type: functional; settings: Fusarium solani, 52628, 48 h
Procedure, shortened: (§3)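 Moulds grown on potato dextrose agar, 30 °C, 4 days; inoculum adjusted to about 5×10^3 CFU/mL. Two-fold serial dilutions in RPMI-1640 broth, 100 to 0.78 μg/mL final, mixed with equal volume of cell suspension; incubated 30 °C, 48 h. MIC = lowest concentration inhibiting growth, judged visually and by OD530.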

Fusarium solani [10] = assay: Antifungal activity against Fusarium solani 62877 after 48 hrs by two fold serial dilution method; assay type: functional; settings: Fusarium solani, 62877, 48 h; procedure, shortened: as §3
Fusarium solani [11] = assay: Antifungal activity against Fusarium solani MYA3636 after 48 hrs by two fold serial dilution method; assay type: functional; settings: MYA3636, 48 h; procedure, shortened: as §3
Fusarium solani [12] = assay: Antifungal activity against Fusarium solani 46492 after 48 hrs by two fold serial dilution method; assay type: functional; settings: Fusarium solani, 46492, 48 h; procedure, shortened: as §3
Aspergillus brasiliensis = assay: Antifungal activity against Aspergillus brasiliensis TCC16404 after 48 hrs by two fold serial dilution method; assay type: functional; settings: TCC16404, 48 h; procedure, shortened: as §3
Aspergillus flavus [13] = assay: Antifungal activity against Aspergillus flavus TCC 204304 after 48 hrs by two fold serial dilution method; assay type: functional; settings: TCC 204304, 48 h; procedure, shortened: as §3
Aspergillus flavus [14] = assay: Antifungal activity against Aspergillus flavus TCC MYA3631 after 48 hrs by two fold serial dilution method; assay type: functional; settings: TCC MYA3631, 48 h; procedure, shortened: as §3
Aspergillus fumigatus [15] = assay: Antifungal activity against Aspergillus fumigatus TCC MYA3626 after 48 hrs by two fold serial dilution method; assay type: functional; settings: TCC MYA3626, 48 h; procedure, shortened: as §3
Aspergillus fumigatus [16] = assay: Antifungal activity against Aspergillus fumigatus TCC 90906 after 48 hrs by two fold serial dilution method; assay type: functional; settings: TCC 90906, 48 h; procedure, shortened: as §3
Candida albicans [17] = assay: Synergistic antifungal activity against drug resistant Candida albicans DF2672R after 24 hrs in presence of itraconazole by checkerboard assay; assay type: functional
Procedure, shortened: (§4)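 Checkerboard combination of each compound with a second antifungal, following a previously reported procedure. FIC = MIC of A in combination/MIC of A alone + MIC of B in combination/MIC of B alone.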

Candida albicans [18] = assay: Synergistic antifungal activity against drug resistant Candida albicans DF2672R after 24 hrs in presence of miconazole by checkerboard assay; assay type: functional; procedure, shortened: as §4
Candida albicans [19] = assay: Synergistic antifungal activity against drug resistant Candida albicans DF2672R after 24 hrs in presence of terbinafine by checkerboard assay; assay type: functional; procedure, shortened: as §4
Candida albicans [20] = assay: Synergistic antifungal activity against drug resistant Candida albicans DF2672R after 24 hrs in presence of posaconazole by checkerboard assay; assay type: functional; procedure, shortened: as §4
Candida albicans [21] = assay: Synergistic antifungal activity against drug resistant Candida albicans DF2672R after 24 hrs in presence of natamycin by checkerboard assay; assay type: functional; procedure, shortened: as §4
Candida albicans [22] = assay: Synergistic antifungal activity against drug resistant Candida albicans DF2672R after 24 hrs in presence of amphotericin B by checkerboard assay; assay type: functional; procedure, shortened: as §4
Candida albicans [23] = assay: Fungicidal activity against drug resistant Candida albicans DF2672R after 0.5 to 24 hrs by time kill assay; assay type: functional
Procedure, shortened: (§5)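 Cells at 10^5–10^6 CFU/mL exposed to 1×, 2×, 4× or 8× MIC at 35 °C. Samples taken at 0.5, 1, 2, 4, 8 and 24 h, serially diluted in PBS and plated on SDA. CFU counted after 24 h at 35 °C; biological replicates.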

Candida albicans [24] = assay: Fungicidal activity against drug resistant Candida albicans DF2672R at 8 times MIC after 4 hrs by time kill assay relative to control; assay type: functional; procedure, shortened: as §5
Candida albicans [25] = assay: Ratio of MIC against drug resistant Candida albicans DF2672R measured after 30 passages to MIC against drug resistant Candida albicans DF2672R measured before 30 passages by two fold serial dilution method; assay type: functional
Procedure, shortened: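 Serial passage: cells from duplicate tubes at 0.5× MIC adjusted to ~5×10^3 CFU/mL and used as the inoculum for the next broth microdilution MIC, 24 h at 35 °C. Repeated for 27–30 passages, with biological replicates.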

Fusarium oxysporum [26] = assay: Antifungal activity against Fusarium oxysporum MYA3461 after 48 hrs by two fold serial dilution method; assay type: functional; settings: MYA3461, 48 h; procedure, shortened: as §3
Fusarium oxysporum [27] = assay: Antifungal activity against Fusarium oxysporum 64530 after 48 hrs by two fold serial dilution method; assay type: functional; settings: Fusarium oxysporum, 64530, 48 h; procedure, shortened: as §3
[28] = Cytotoxicity against human corneal fibroblasts assessed as cell viability up to 100 uM after 4 hrs by LDH assay relative to control; assay type: cell-based, Corneal fibroblast; settings: read-out: Activity
Procedure, shortened: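 LDH release assay on human corneal fibroblasts seeded at 10000 cells per well, exposed to a range of compound concentrations up to 100 μM. 1% Triton X-100 served as positive control and 0.5% DMSO as negative control; biological replicates.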

Candida albicans [29] = assay: Induction of membrane permiablization in drug resistant Candida albicans DF2672R at 4 times MIC after 1 to 2 hrs by SYTOX green dye based spectrofluorometric assay; assay type: functional
Procedure, shortened: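 Overnight cultures washed and resuspended in PBS at OD600 0.2, then loaded with 0.3 μM SYTOX Green in the dark. After the signal stabilised, compound in PBS/DMF was added (final DMF 0.5%; 0.5% DMF as control). Fluorescence (ex 504/em 523 nm) followed continuously for 1–2 h; biological replicates.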

Lipid bilayer [30] = assay: Induction of membrane permiablization in calcein loaded DOPC/DOPE/PI large unilamellar vesicles assessed as calcein leakage at 1:4 compound to lipid ratio after 1 to 2 hrs by fluorescence assay relative to control
Procedure, shortened: (§6)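 LUVs (DOPC/DOPE/PI 2:1:1 with 15 wt % ergosterol, about 100 nm) made by film hydration and extrusion, loaded with 80 mM calcein in HEPES buffer pH 7.4. Free dye removed by G-50 column. Compound added in 0.5% DMF at 50 μM final phospholipid. Emission read at 520 nm (excitation 490 nm); leakage normalized to 1% Triton X-100.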

Lipid bilayer [31] = assay: Induction of membrane permiablization in calcein loaded DOPC/DOPE/PI large unilamellar vesicles assessed as calcein leakage at 1:8 compound to lipid ratio after 1 to 2 hrs by […] fluorescence assay relative to control; procedure, shortened: as §6
Staphylococcus aureus [32] = assay: Antibacterial activity against methicillin resistant Staphylococcus aureus DM21455 by two fold serial dilution method; assay type: functional
Procedure, shortened: (§7)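 Broth microdilution per CLSI guidelines with minor modifications, run in Mueller−Hinton broth; MIC is the lowest concentration giving no visible growth.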

Staphylococcus aureus [33] = assay: Antibacterial activity against methicillin resistant Staphylococcus aureus DM9808R by two fold serial dilution method; assay type: functional; procedure, shortened: as §7

CCCCN(CCCC)CC(O)COc1cc2oc3cc(OCC(O)CN(CCCC)CCCC)c(OC)c(CC=C(C)C)c3c(=O)c2c(O)c1CC=C(C)C (configuration not stated)
MIC (Candida albicans [1]): 3.13 µg/mL (≈ 4.01 µM) | MIC (Candida albicans [2]): 3.13 µg/mL (≈ 4.01 µM) | Selectivity Index [3]: > 128 | MIC (Staphylococcus aureus [4]): > 50 µg/mL | MIC (Bacillus cereus): > 50 µg/mL | MIC (Klebsiella pneumoniae): > 50 µg/mL | MIC (Pseudomonas aeruginosa): > 50 µg/mL | MIC (Candida albicans [5]): 3.13 µg/mL (≈ 4.01 µM) | MIC (Candida albicans [6]): 3.13 µg/mL (≈ 4.01 µM) | MIC (Candida albicans [7]): 3.13 µg/mL (≈ 4.01 µM) | MIC (Candida albicans [8]): 3.13 µg/mL (≈ 4.01 µM) | MIC (Fusarium solani [9]): 6.25 µg/mL (≈ 8 µM) | MIC (Fusarium solani [10]): 6.25 µg/mL (≈ 8 µM) | MIC (Fusarium solani [11]): 3.13 µg/mL (≈ 4.01 µM) | MIC (Fusarium solani [12]): 6.25 µg/mL (≈ 8 µM) | MIC (Aspergillus brasiliensis): 3.13 µg/mL (≈ 4.01 µM) | MIC (Aspergillus flavus [13]): 12.5 µg/mL (≈ 16 µM) | MIC (Aspergillus flavus [14]): 12.5 µg/mL (≈ 16 µM) | MIC (Aspergillus fumigatus [15]): 6.25 µg/mL (≈ 8 µM) | MIC (Aspergillus fumigatus [16]): 12.5 µg/mL (≈ 16 µM) | fractional inhibitory concentration index (FICI) (Candida albicans [17]): 0.63 | fractional inhibitory concentration index (FICI) (Candida albicans [18]): 0.81 | fractional inhibitory concentration index (FICI) (Candida albicans [19]): 0.29 | fractional inhibitory concentration index (FICI) (Candida albicans [20]): 0.91 | fractional inhibitory concentration index (FICI) (Candida albicans [21]): 0.91 | fractional inhibitory concentration index (FICI) (Candida albicans [22]): 0.64 | Activity (Candida albicans [23]): Dose-dependent effect | Activity (Candida albicans [24]): 99.9% | Ratio (Candida albicans [25]): 2 | MIC (Fusarium oxysporum [26]): 3.13 µg/mL (≈ 4.01 µM) | MIC (Fusarium oxysporum [27]): 6.25 µg/mL (≈ 8 µM) | viability at 4 h [28]: > 99% | Activity (Candida albicans [29]): Active | Activity (Lipid bilayer [30]): 55.4% | Activity (Lipid bilayer [31]): 25.8% | MIC (Staphylococcus aureus [32]): > 50 µg/mL | MIC (Staphylococcus aureus [33]): > 50 µg/mL
